Experimental data: ChEMBL document CHEMBL1137497, “4-arylcyclohexylalanine analogs as potent, selective, and orally active inhibitors of dipeptidyl peptidase IV” (Bioorg Med Chem Lett, 2007)
pIC50: −log10 of the molar value. Values belong to the molecule of their own block, whether it stands above or below them.

How the values were obtained:
[1] = molecular target: Dipeptidyl peptidase 8 (Homo sapiens, UniProt Q6V1X1); assay: Inhibition of human DPP8
[2] = Plasma clearance in rat at 1 mg/kg, iv or 2 mg/kg, po; type: ADME, organism-based
Summary of the method: (§1)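 Pharmacokinetic parameters derived by noncompartmental analysis.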

[3] = system: Mus musculus; assay: Reduction in glucose excursion in mouse at 0.1 mg/kg, po administered 60 mins prior to dextrose challenge by oral glucose tolerance test; type: functional; parameters: scale not given: the % may be the effect or the level left
Summary of the method: (§2)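 Single oral dose given 60 min before an oral dextrose challenge. Blood glucose was monitored, and glucose excursion was expressed as percent reduction relative to vehicle-dosed controls.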

[4] = Oral bioavailability in rat at 2 mg/kg; type: ADME, organism-based; conditions: in vivo; summary of the method: as §1
[5] = molecular target: Dipeptidyl peptidase 9 (Homo sapiens, UniProt Q86TI2); assay: Inhibition of human DPP9
[6] = molecular target: Voltage-gated inwardly rectifying potassium channel KCNH2 (Homo sapiens, UniProt Q12809); assay: Inhibition of human ERG
[7] = Half life in rat; type: ADME, organism-based; conditions: in vivo
[8] = Oral bioavailability in rat; type: ADME, organism-based; conditions: in vivo
[9] = Plasma clearance in rat; type: ADME, organism-based
[10] = AUC in rat at 2 mg/kg, po; type: ADME, organism-based; parameters: dose 2 mg/kg, route oral; conditions: plasma; summary of the method: as §1
[11] = Cmax in rat at 1 mg/kg, iv or 2 mg/kg, po; type: ADME, organism-based; conditions: in vivo; summary of the method: as §1
[12] = Half life in rat at 1 mg/kg, iv or 2 mg/kg, po; type: ADME, organism-based; conditions: in vivo; summary of the method: as §1
[13] = system: Canis familiaris; assay: AUC in dog at 0.5 mg/kg, po; type: ADME, organism-based, Canis lupus familiaris, Plasma; parameters: dose 0.5 mg/kg, route oral; conditions: in vivo; summary of the method: as §1
[14] = Cmax in dog at 0.5 mg/kg, po; type: ADME, organism-based, Canis lupus familiaris; parameters: dose 0.5 mg/kg, route oral; conditions: in vivo; summary of the method: as §1
[15] = Half life in dog at 0.5 mg/kg, po; type: ADME, organism-based, Canis lupus familiaris; parameters: dose 0.5 mg/kg, route oral; conditions: in vivo; summary of the method: as §1
[16] = Oral bioavailability in dog at 0.5 mg/kg; type: ADME, organism-based, Canis lupus familiaris; conditions: in vivo; summary of the method: as §1
[17] = AUC in rhesus monkey at 2 mg/kg, po; type: ADME, organism-based, Macaca mulatta; parameters: dose 2 mg/kg, route oral; conditions: plasma; summary of the method: as §1
[18] = Plasma clearance in rhesus monkey at 1 mg/kg, iv or 2 mg/kg, po; type: ADME, organism-based, Macaca mulatta; summary of the method: as §1
[19] = Cmax in rhesus monkey at 1 mg/kg, iv or 2 mg/kg, po; type: ADME, organism-based, Macaca mulatta; conditions: in vivo; summary of the method: as §1
[20] = Half life in rhesus monkey at 1 mg/kg, iv or 2 mg/kg, po; type: ADME, organism-based, Macaca mulatta; conditions: in vivo; summary of the method: as §1
[21] = Oral bioavailability in rhesus monkey at 2 mg/kg; type: ADME, organism-based, Macaca mulatta; conditions: in vivo; summary of the method: as §1
[22] = system: Mus musculus; assay: Reduction in glucose excursion in mouse at 0.03 mg/kg, po administered 60 mins prior to dextrose challenge by oral glucose tolerance test; type: functional; parameters: scale not given: the % may be the effect or the level left; summary of the method: as §2

Voltage-gated inwardly rectifying potassium channel KCNH2, sequence (Q12809 whole entry): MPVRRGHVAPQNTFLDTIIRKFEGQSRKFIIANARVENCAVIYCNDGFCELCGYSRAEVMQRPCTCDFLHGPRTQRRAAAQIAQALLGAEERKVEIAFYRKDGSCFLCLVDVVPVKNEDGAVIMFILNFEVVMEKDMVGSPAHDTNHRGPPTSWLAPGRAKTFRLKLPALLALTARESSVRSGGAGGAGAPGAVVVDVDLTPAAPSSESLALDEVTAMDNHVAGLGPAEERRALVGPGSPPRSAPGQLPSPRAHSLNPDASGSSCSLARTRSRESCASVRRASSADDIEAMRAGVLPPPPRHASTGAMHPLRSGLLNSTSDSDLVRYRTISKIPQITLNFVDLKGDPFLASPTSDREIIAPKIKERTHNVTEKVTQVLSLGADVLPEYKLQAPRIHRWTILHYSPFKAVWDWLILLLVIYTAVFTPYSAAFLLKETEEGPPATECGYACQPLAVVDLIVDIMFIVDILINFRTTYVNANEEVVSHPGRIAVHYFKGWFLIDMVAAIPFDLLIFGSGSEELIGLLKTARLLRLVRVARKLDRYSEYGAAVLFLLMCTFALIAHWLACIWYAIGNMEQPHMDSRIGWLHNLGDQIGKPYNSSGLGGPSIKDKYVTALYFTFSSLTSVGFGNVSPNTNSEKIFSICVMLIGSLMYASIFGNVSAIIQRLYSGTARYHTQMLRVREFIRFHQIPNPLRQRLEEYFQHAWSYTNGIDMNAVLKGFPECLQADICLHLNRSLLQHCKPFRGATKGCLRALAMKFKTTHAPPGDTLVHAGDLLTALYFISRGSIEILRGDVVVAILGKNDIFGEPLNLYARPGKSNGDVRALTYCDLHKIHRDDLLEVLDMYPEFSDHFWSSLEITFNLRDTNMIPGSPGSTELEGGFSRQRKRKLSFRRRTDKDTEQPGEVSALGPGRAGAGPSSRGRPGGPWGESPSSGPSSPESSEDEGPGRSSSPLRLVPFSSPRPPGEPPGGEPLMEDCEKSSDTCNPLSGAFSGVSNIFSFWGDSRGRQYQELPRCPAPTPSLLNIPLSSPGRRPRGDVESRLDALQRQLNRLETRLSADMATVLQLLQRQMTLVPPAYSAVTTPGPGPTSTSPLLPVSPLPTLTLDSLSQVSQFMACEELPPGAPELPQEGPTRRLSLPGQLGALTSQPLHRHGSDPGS
Dipeptidyl peptidase 8, sequence (Q6V1X1 whole entry): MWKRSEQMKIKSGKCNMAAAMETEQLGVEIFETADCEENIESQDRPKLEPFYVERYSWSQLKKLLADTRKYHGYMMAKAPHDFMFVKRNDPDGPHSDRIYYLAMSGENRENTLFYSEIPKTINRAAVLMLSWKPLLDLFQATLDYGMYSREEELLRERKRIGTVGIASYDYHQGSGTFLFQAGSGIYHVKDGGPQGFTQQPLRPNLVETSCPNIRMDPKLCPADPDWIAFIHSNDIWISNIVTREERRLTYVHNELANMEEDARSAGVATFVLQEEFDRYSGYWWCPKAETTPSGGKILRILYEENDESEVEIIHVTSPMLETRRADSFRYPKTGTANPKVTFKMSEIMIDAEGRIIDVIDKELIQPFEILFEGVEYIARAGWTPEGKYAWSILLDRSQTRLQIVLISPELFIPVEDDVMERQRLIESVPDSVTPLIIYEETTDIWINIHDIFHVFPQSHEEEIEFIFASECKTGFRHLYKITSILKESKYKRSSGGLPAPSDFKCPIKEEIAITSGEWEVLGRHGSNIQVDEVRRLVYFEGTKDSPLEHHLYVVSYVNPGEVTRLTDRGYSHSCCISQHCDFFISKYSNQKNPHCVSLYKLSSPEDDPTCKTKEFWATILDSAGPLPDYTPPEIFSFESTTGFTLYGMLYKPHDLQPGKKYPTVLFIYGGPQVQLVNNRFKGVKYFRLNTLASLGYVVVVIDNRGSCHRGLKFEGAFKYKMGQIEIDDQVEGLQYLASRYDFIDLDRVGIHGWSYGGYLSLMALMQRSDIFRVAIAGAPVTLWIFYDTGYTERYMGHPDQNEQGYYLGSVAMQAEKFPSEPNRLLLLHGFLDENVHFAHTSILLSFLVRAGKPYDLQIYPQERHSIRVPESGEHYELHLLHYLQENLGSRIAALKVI
Dipeptidyl peptidase 9, sequence (Q86TI2 whole entry): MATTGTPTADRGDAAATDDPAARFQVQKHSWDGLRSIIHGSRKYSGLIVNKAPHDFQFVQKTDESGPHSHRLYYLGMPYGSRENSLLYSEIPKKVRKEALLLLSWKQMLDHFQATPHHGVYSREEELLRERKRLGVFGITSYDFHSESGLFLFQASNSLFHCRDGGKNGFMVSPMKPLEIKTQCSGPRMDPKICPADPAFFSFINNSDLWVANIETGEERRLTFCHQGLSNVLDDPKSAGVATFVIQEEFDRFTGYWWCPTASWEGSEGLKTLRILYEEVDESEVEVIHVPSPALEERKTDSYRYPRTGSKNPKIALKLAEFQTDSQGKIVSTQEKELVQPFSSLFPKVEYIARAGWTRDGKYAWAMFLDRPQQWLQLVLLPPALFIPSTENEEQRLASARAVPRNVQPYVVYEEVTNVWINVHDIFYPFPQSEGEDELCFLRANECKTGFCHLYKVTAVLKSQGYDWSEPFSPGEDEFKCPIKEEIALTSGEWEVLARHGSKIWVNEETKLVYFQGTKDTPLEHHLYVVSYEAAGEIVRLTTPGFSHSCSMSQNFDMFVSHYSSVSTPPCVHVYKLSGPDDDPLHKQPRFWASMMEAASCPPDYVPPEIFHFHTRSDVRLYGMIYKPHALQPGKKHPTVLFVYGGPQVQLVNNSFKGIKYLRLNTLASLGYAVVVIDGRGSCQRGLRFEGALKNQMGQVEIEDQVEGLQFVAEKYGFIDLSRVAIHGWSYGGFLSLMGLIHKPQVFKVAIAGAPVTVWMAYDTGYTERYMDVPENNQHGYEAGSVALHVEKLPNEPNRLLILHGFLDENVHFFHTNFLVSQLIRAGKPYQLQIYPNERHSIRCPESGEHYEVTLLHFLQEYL

- pIC50 [1]: < 4.00
Compound: COc1cc([C@H]2CC[C@@H]([C@H](C(=O)N(C)C)[C@H](N)C(=O)N3CCC(F)(F)C3)CC2)nc(OC)n1

- pIC50 [1]: < 4.00
Compound: COc1cc([C@H]2CC[C@H]([C@H](C(=O)N(C)C)[C@H](N)C(=O)N3CCC(F)(F)C3)CC2)nc(OC)n1

- clearance [2]: 4.8 mL/min/kg
Compound: CN(C)C(=O)[C@@H](c1ccc(-c2ccc(F)cc2)cc1)[C@H](N)C(=O)N1CC[C@H](F)C1
- Activity [3]: 21%

- clearance [2]: 8.6 mL/min/kg
- bioavailability [4]: 85%
Compound: C[C@@H](c1ccc(-c2ccc(F)cc2)cc1)[C@H](N)C(=O)N1CC[C@H](F)C1

- clearance [2]: 7 mL/min/kg
Compound: CN(C)C(=O)[C@@H](c1ccc(-c2ccc3ncnn3c2)cc1)[C@H](N)C(=O)N1CC[C@H](F)C1

- pIC50 [5]: < 4.00
- clearance [2]: 42 mL/min/kg
- bioavailability [4]: 56%
Compound: CC(=O)N[C@H]1CC[C@H]([C@H](C)[C@H](N)C(=O)N2CC[C@H](F)C2)CC1
- pIC50 [6]: < 4.00
- Activity [3]: 26%

- half-life [7]: 2.9 h
- bioavailability [8]: 98%
- clearance [9]: 40 mL/min/kg
Compound: CN(C)C(=O)[C@@H]([C@H]1CC[C@H](c2cccc3ncnn32)CC1)[C@H](N)C(=O)N1CCC(F)(F)C1

- half-life [7]: 0.54 h
- bioavailability [8]: 31%
Compound: CN(C)C(=O)[C@@H]([C@H]1CC[C@H](c2cccc3ncnn32)CC1)[C@H](N)C(=O)N1CC[C@H](F)C1

- AUC [10]: 4.4 µM·h
- clearance [2]: 5.3 mL/min/kg
- bioavailability [4]: 63%
- Cmax [11]: 3.3 µM
- half-life [12]: 4.1 h
- AUC [13]: 46 µM·h
- Cmax [14]: 16 µM
- half-life [15]: 3.9 h
- bioavailability [16]: 100%
- AUC [17]: 6.5 µM·h
- clearance [18]: 5.6 mL/min/kg
- Cmax [19]: 2.8 µM
- half-life [20]: 4.1 h
- bioavailability [21]: 97%
Compound: CN(C)C(=O)[C@@H]([C@H]1CC[C@H](c2ccc3ncnn3c2)CC1)[C@H](N)C(=O)N1CCC(F)(F)C1
- pIC50 [6]: < 4.05
- Activity [22]: 23%
